Compound activity: PubChem BioAssay, several laboratories
A selection: hits, their analogues and other compounds. The true share with any hit is near 27%.
Cav32 inh: inhibitors of human Cav3.2 T-type calcium channel. AID 449739. Cav3.2-expressing cells, Fluo-4 calcium fluorescence FDSS; stronger effect = lower value. B-score at 10 µM. actives 4% (n = 100,000);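 active means single-dose well whose peak fluorescence ratio is a statistical outlier from its plate by either plate-standardised score or position-corrected B-score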
CYP2C19 inhib: inhibitors of human CYP2C19; inhibition, % at 5 µM; AID 778; CYP2C19 Supersomes, luciferin-H EGE luminescence, 30 min; actives 21% (n = 96,000);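 active means CYP2C19 inhibition above a set limit at 5 µM in the primary screen, cut at about 50% in these data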;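 further: plate controls were negative control wells for no effect and 2.5 mM tranylcypromine positive control for full effect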
HIV Rev-RRE inh: disrupts HIV-1 Rev binding to RRE RNA. actives 0.79% (n = 97,000). P05866. inhibition, % at 8 µM. Rev peptide-RRE RNA binding, FRET;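 active means inhibition above the screen-wide mean plus 3 SD, cut at about 35% in these data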;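 further: 0% = median DMSO wells and 100% = median Neomycin B control wells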
Target sequence (P05866 whole entry, looked up): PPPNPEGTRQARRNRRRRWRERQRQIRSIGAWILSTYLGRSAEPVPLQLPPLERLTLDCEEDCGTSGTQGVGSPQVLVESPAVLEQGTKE
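Test system: Cy5-tagged RRE RNA duplex with fluorescein-tagged Rev peptide; Probe or stimulus: labelled Rev peptide; Schedule: 5 min preincubation and 15 min binding, 25 °C; Signal: FRET fluorescence readout; Evaluation: % inhibition from 671/540 nm acceptor-to-donor ratio, scaled between controls; Control set: DMSO and neomycin B.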
CYP2C9 inh: inhibitors of human CYP2C9; actives 20% (n = 96,000); inhibition, % at 5 µM; CYP2C9 Supersomes, luciferin-H conversion, luminescence; P11712; AID 777;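 active means blocking of liver enzyme CYP2C9 beyond about 50% at 5 µM, limit read from the data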
Target sequence (P11712 whole entry, looked up): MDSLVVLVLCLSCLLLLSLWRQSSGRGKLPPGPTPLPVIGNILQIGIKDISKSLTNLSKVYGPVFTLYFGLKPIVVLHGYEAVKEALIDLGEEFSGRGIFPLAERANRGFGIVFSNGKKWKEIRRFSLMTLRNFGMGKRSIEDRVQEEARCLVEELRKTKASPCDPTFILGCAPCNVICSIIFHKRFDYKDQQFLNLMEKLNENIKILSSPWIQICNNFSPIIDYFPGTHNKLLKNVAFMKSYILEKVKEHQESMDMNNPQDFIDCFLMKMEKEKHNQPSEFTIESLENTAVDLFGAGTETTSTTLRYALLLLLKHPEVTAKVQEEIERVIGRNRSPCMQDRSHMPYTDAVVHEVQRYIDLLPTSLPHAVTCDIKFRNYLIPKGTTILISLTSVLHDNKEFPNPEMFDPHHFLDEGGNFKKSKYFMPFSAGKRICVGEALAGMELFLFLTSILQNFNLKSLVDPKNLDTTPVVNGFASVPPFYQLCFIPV
CYP2C19 act: cytochrome P450 2C19 (human) activation | P33261 | recombinant CYP2C19, luciferin-H EGE luminescence; stronger effect = higher value; 0 = fully inhibited enzyme, 1 = untreated enzyme | activation factor at 5 µM | 96,000 tested, under 10 active;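 active means activation factor of at least 2 at 5 µM in the primary screen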;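 further: 0 = wells with 2.5 mM tranylcypromine and 1 = vehicle-only wells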
CYP2C9 activ: increases human cytochrome P450 2C9 activity. actives 1.4% (n = 96,000). AID 1024. recombinant CYP2C9, luciferin-H conversion, luminescence; stronger effect = higher value; factor 1 = untreated enzyme, 0 = blocked. activation factor at 5 µM;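 active means activation factor of 2 or more for CYP2C9 at a 5 µM dose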;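 further: 0 = sulfaphenazole-blocked wells and 1 = vehicle-only wells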
Numbers without * were called inactive; · = no result shown.

SMILES	Cav32 inh	CYP2C19 inhib	HIV Rev-RRE inh	CYP2C9 inh	CYP2C19 act	CYP2C9 activ
Cc1ccc(Sc2c(C(=O)Nc3ccc(F)cc3F)c(C(F)(F)F)nn2C)cc1	0.95	19	11	8	0.8	0.9
Cc1ccc(NC2=NCC(=O)N2c2ccc3c(c2)OCCO3)c(C)c1	0.1	·	7	·	·	·
CCC(=O)Nc1sc(C(=O)OC)c(C)c1C(=O)OC	-0.32	16	·	9	0.8	0.9
CC1=C(C(=O)N(C)C)C(c2cccs2)NC(=O)N1 (configuration not stated)	-0.75	·	11	·	·	·
CCCOc1ccc(-c2nnn(CC(=O)Nc3cccc(C(=O)OC)c3)n2)cc1	-0.14	33	·	92*	0.7	0.1
Cc1ccc(C(=O)c2nc3c(n2O)CCCC3)cc1	-0.0079	-5	11	1	1	1
O=C1C(=O)N(CCCn2ccnc2)C(c2cccnc2)/C1=C(/O)c1ccc(F)cc1 (configuration not stated)	0.34	-2	·	89*	1	0.1
Cc1ccc(/C(O)=C2\C(=O)C(=O)N(CCCN(C)C)C2c2ccccn2)cc1 (configuration not stated)	·	·	10	·	·	·
O=C(CSc1n[nH]c(-c2cccs2)n1)N1CCN(S(=O)(=O)c2ccccc2)CC1	1.1	32	4	51*	0.7	0.5
O=C1CCCc2c1[nH]c1ccc(Cl)cc21	·	·	0	·	·	·
COc1ccc(CN2CCN(C(=O)CC(C)C)CC2)cc1OC	0.41	-2	1	-37	1	1.4
Cn1c(C2CC(=O)N(Cc3ccccc3)C2)nc2ccccc21 (configuration not stated)	0.74	76*	-2	14	0.2	0.9
CC(Cc1cccs1)NC(=O)Nc1ccc(Cl)c(Cl)c1 (configuration not stated)	·	73*	7	69*	0.3	0.3
CCc1ccccc1NC(=O)/C(=C/c1ccco1)c1ccccc1	-5.5*	7	10	17	0.9	0.8
CCN(CC)Cc1c(CC(C)C)oc(C)c1C(=O)O	-0.034	-9	6	-16	1.1	1.2
CCN=c1scc(-c2ccc3c(c2)NC(=O)CO3)n1N=C1CCCC1	-1.4	54*	12	48	0.5	0.5
CCCCNC(=O)CCn1c(=O)c2ccccc2n(CC(=O)Nc2ccccc2OCC)c1=O	0.14	40	13	75*	0.6	0.2
CC1(C)Cc2c(C#N)c(N3CCN(C(=O)c4ccccc4Cl)CC3)nc(-c3ccco3)c2CS1	0.11	22	51*	70*	0.8	0.3
Cc1nn(C)c(C)c1NC(=O)CN1CCC(O)(c2ccc3c(c2)OCO3)CC1	0.72	-7	9	-7	1.1	1.1
COc1nnc(-c2ccc(N3CCCCC3)c(N)c2)c2ccccc12	-6.9*	·	0	·	·	·
Cc1cc(C)cc(N(C(C)C(=O)NCCC2=CCCCC2)S(C)(=O)=O)c1 (configuration not stated)	0.024	92*	1	14	0.1	0.9
O=C(CN1CCOc2ccccc21)NCc1cccs1	0.77	60*	1	7	0.4	0.9
CN(C)CCNC(=O)c1c(O)c2c([nH]c1=O)CCCC2	·	3	-3	6	1	0.9
O=C(CN(C(=O)CCC(=O)Nc1nccs1)c1cccc(F)c1)NCC1CCCO1 (configuration not stated)	-0.16	31	-1	19	0.7	0.8
O=C(c1ccc(CN2CCOCC2)cc1)N1CCC(Cc2ccccc2)CC1	0.024	66*	-1	71*	0.3	0.3
SMILES	Cav32 inh	CYP2C19 inhib	HIV Rev-RRE inh	CYP2C9 inh	CYP2C19 act	CYP2C9 activ
COc1ccc(Nc2nnc(Cc3ccccc3)c(=O)[nH]2)c(OC)c1	-0.21	1	5	26	1	0.7
COC(=O)c1ccc(OC)c(CSc2nnc(COc3cccc(C)c3)o2)c1	-3.6	96*	·	90*	0	0.1
CC(C)Cc1nc(NCCN2CCOCC2)c(C#N)c2c1COC(C)(C)C2	-0.0021	88*	0	79*	0.1	0.2
CC(C)(Oc1ccc(Cl)cc1)C(=O)N/N=C/c1cn[nH]c1-c1ccccc1	-2.7	72*	7	72*	0.3	0.3
Cc1ccc(-c2ccc(CCC(=O)O)n2-c2cccc(O)c2)cc1	-0.51	44	2	57*	0.6	0.4
Cc1ccc(S(=O)(=O)N/N=C/c2ccc(OS(=O)(=O)c3ccc(C)c([N+](=O)[O-])c3)cc2)cc1	·	21	6	91*	0.8	0.1
O=C(O)CCCCCNC(=O)c1cccc(Br)c1	-0.11	-7	2	4	1.1	1
COc1ccc(S(=O)(=O)N2CCN(CC(=O)Nc3cc(OC)cc(OC)c3)CC2)cc1	·	15	14	-21	0.8	1.2
Cc1cc(Br)c(S(=O)(=O)NCCN2CCOCC2)cc1C	0.86	41	2	-14	0.6	1.1
COc1ccc2c(c1)c1ncn(CCN3CCCCC3)c(=O)c1n2C	-1.2	43	11	56*	0.6	0.4
O=C(NCc1ccc(OC(F)(F)F)cc1)C1CC(c2ccccc2[N+](=O)[O-])=NO1 (configuration not stated)	-1.9	23	19	-213	0.8	3.1*
O=C(Nc1cccc(Cn2cccn2)c1)c1cc2c(s1)CCCC2	-3.1	54*	11	-95	0.5	1.9
Cn1c(=O)c2c(ncn2CC(=O)Nc2ccccc2Sc2ccccc2)n(C)c1=O	0.72	2	2	4	1	1
CC1(C)CC(=O)C2=C(C1)NC(=O)CC2c1ccc(N(CCC#N)CCC#N)cc1 (configuration not stated)	0.81	-7	·	-8	1.1	1.1
O=C(Nc1ccccc1)c1ccc2nc(-c3ccco3)c(-c3ccco3)nc2c1	0.13	61*	5	67*	0.4	0.3
CC(=O)Nc1sc2c(c1C(N)=O)CCC2	0.00044	·	6	·	·	·
NC(=O)C[n+]1cccc2ccccc21	-0.066	-14	37*	-19	1.1	1.2
CC(C)C(OC(=O)c1ccco1)C(=O)NCc1cccs1 (configuration not stated)	0.18	69*	-1	35	0.3	0.6
O=C(Nc1ccc(S(=O)(=O)N2CCCC2)cc1)N1c2ccccc2Sc2ccccc21	-0.93	8	2	74*	0.9	0.3
O=C(CS(=O)(=O)c1cn(Cc2ccc(F)cc2)c2ccccc12)N1CCOCC1	0.28	·	·	·	·	·
COc1ccc(CCNC(=O)c2nonc2N)cc1	-0.051	·	5	·	·	·
Cc1ccc(S(=O)(=O)Cc2csc(N)n2)cc1	0.052	30	·	-14	0.7	1.1
